According to ChEMBL document CHEMBL3734720, “Synthesis of thiophene-thiosemicarbazone derivatives and evaluation of their in vitro and in vivo antitumor activities” (Eur J Med Chem, 2015):

Experiments:
[1] = Antiproliferative activity against human HaCaT cells assessed as growth inhibition after 48 hrs by SRB assay; format: cell-based
In short: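 Cells exposed 48 h at 37 °C, 5% CO2 to 0.25, 2.5, 25 and 250 µg/mL in DMSO/RPMI (final DMSO 0.1%); doxorubicin standard at 0.025–25 µg/mL. Plates fixed with 50% TCA before (T0) and after treatment; protein content read by sulforhodamine B at 540 nm. GI50 (µM) from nonlinear regression of concentration–response curves; triplicate.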

[2] = test system: 786-0; experiment: Cytotoxicity against human 786-0 cells assessed as compound concentration required to cause 50% cell death after 24 hrs by SRB assay; format: functional; settings: 786-0, 24 h, read-out: LC50 (the source's name)
In short: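 786-0 cells exposed 24 h to 25, 50, 100 and 200 µM; growth measured by sulforhodamine B staining of TCA-fixed cells (540 nm) with time-zero plate; LC50 (50% cell death) and TGI derived by non-linear regression.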

[3] = Antitumor activity against mouse EAT implanted in Balb/C mouse assessed as change in paw volume at 100 mg/kg, po administered on day 3 post tumor inoculation measured on day 9 by plethysmometer analysis (reference value: 95.5 +/- 5.2%); format: functional
[4] = Antitumor activity against mouse EAT implanted in Balb/C mouse assessed as change in paw volume at 300 mg/kg, po administered on day 3 post tumor inoculation measured on day 6 by plethysmometer analysis (reference value: 86.1 +/- 5.7%); format: functional
[5] = Acute toxicity in Balb/C mouse assessed as survival rate at 200 mg/kg, po; format: organism-based; settings: in vivo
In short: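 Fixed dose procedure following OECD guideline; Balb/C mice (20-35 g) fasted 16 h, groups of 5 given single oral doses stepwise at 600, 400 and 200 mgKg-1; survival and clinical signs of pain, suffering and impending death recorded per OECD guidance.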

[6] = Antitumor activity against mouse EAT implanted in Balb/C mouse assessed as change in paw volume at 300 mg/kg, po administered on day 3 post tumor inoculation measured on day 15 by plethysmometer analysis (reference value: 166.5 +/- 6.0%); format: functional
[7] = test system: 786-0; experiment: Cell cycle arrest in human 786-0 cells assessed as accumulation at Sub G1 phase at 25 uM after 24 hrs by propidium iodide based flow cytometric analysis (reference value: 3.0 +/- 0.7%); format: functional
[8] = test system: 786-0; experiment: Cell cycle arrest in human 786-0 cells assessed as accumulation at G2/M phase at 25 uM after 24 hrs by propidium iodide based flow cytometric analysis (reference value: 35.7 +/- 0.9%); format: functional

S=C(N/N=C/c1cccs1)Nc1ccc(Br)cc1
GI50 at 48 h [1]: 800 nM
CC50 [2]: 91.8 µM
Activity [3]: 73.7%
Activity [4]: 75.1%
survival [5]: 100%
Activity [6]: 106%
Activity [7]: 5.4%
Activity [8]: 35.9%
